Source: ChEMBL document CHEMBL1275598, “In vitro activity of ceftaroline against community-associated methicillin-resistant, vancomycin-intermediate, vancomycin-resistant, and daptomycin-nonsusceptible Staphylococcus aureus isolates” (2010)

What was measured:
Staphylococcus aureus [1] = assay: Antimicrobial activity against vancomycin intermediate Staphylococcus aureus NRS-51 expressing SCCmec type 2 element by microdilution method in presence of 50 mg/L calcium; type: functional
Summary of the method: (§1)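 Daptomycin MIC by CLSI broth microdilution in cation-adjusted Mueller-Hinton broth, supplemented with calcium to a final 50 mg/liter. Read visually as the lowest concentration with no visible growth. ATCC 29213 and E. faecalis ATCC 29212 served as controls. CA-MRSA and DNSSA isolates came from patients at the study hospital; VISA isolates came from NARSA.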

Staphylococcus aureus [2] = assay: Antimicrobial activity against vancomycin resistant Staphylococcus aureus VRS-3 expressing SCCmec type 4 element by microdilution method in presence of 50 mg/L calcium
Staphylococcus aureus [3] = assay: Bactericidal activity against daptomycin-nonsusceptible Staphylococcus aureus assessed as antibiotic concentration that reduced the number of viable cells by =>99.9% by colony count method in presence of 50 mg/L calcium; type: functional
Summary of the method: (§2)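 MBC per CLSI following microdilution in cation-adjusted Mueller-Hinton broth with calcium added to 50 mg/liter final. Defined as the concentration giving ≥99.9% reduction in viable cells, judged from colony counts of the growth control well against Pearson rejection-value tables.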

Staphylococcus aureus [4] = assay: Antimicrobial activity against vancomycin intermediate Staphylococcus aureus NRS-19 expressing SCCmec type 2 element by microdilution method in presence of 50 mg/L calcium; type: functional; summary of the method: as §1
Staphylococcus aureus [5] = assay: Antimicrobial activity against vancomycin resistant Staphylococcus aureus VRS-10 expressing SCCmec type 2 element by microdilution method in presence of 50 mg/L calcium
Staphylococcus aureus [6] = assay: Antimicrobial activity against vancomycin intermediate Staphylococcus aureus NRS-126 expressing SCCmec type 2 element by microdilution method in presence of 50 mg/L calcium; type: functional; summary of the method: as §1
Staphylococcus aureus [7] = assay: Antimicrobial activity against vancomycin intermediate Staphylococcus aureus NRS-23 expressing SCCmec type 2 element by microdilution method in presence of 50 mg/L calcium; type: functional; summary of the method: as §1
Staphylococcus aureus [8] = assay: Bactericidal activity against vancomycin-intermediate Staphylococcus aureus assessed as antibiotic concentration that reduced the number of viable cells by =>99.9% by colony count method in presence of 50 mg/L calcium; type: functional; summary of the method: as §2
Staphylococcus aureus [9] = assay: Antimicrobial activity against community-acquired methicillin-resistant Staphylococcus aureus assessed as susceptible isolates by microdilution method in presence of 50 mg/L calcium; type: functional
Summary of the method: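 Daptomycin MICs by CLSI broth microdilution in cation-adjusted Mueller-Hinton broth with calcium added to a final 50 mg/liter, read visually. Percentage susceptible among 92 CA-MRSA isolates assigned by CLSI breakpoints.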

Staphylococcus aureus [10] = assay: Antimicrobial activity against vancomycin resistant Staphylococcus aureus VRS-8 expressing SCCmec element by microdilution method in presence of 50 mg/L calcium
Staphylococcus aureus [11] = assay: Antimicrobial activity against vancomycin intermediate Staphylococcus aureus NRS-74 expressing SCCmec type 2 element by microdilution method in presence of 50 mg/L calcium; type: functional
Summary of the method: (§3)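 Broth microdilution per CLSI in cation-adjusted Mueller-Hinton broth supplemented with calcium to 50 mg/liter final. Antibiotic powders were reconstituted per CLSI. The MIC was read visually as the lowest drug concentration with no visible growth. S. aureus ATCC 29213 and E. faecalis ATCC 29212 served as control strains.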

Staphylococcus aureus [12] = assay: Antimicrobial activity against vancomycin resistant Staphylococcus aureus VRS-6 expressing SCCmec type 2 element by microdilution method in presence of 50 mg/L calcium; type: functional; summary of the method: as §3
Staphylococcus aureus [13] = assay: Antimicrobial activity against vancomycin intermediate Staphylococcus aureus NRS-118 expressing SCCmec type 1 element by microdilution method in presence of 50 mg/L calcium; type: functional; summary of the method: as §1
Staphylococcus aureus [14] = assay: Bactericidal activity against community-acquired methicillin-resistant Staphylococcus aureus assessed as antibiotic concentration that reduced the number of viable cells by =>99.9% by colony count method in presence of 50 mg/L calcium; type: functional; summary of the method: as §2
Staphylococcus aureus [15] = assay: Antimicrobial activity against vancomycin intermediate Staphylococcus aureus NRS-404 expressing SCCmec type 2 element by microdilution method in presence of 50 mg/L calcium; type: functional; summary of the method: as §1
Staphylococcus aureus [16] = assay: Antimicrobial activity against vancomycin resistant Staphylococcus aureus VRS-1 expressing SCCmec type 2 element by microdilution method in presence of 50 mg/L calcium; type: functional; summary of the method: as §3
Staphylococcus aureus [17] = assay: Antimicrobial activity against vancomycin-intermediate Staphylococcus aureus by microdilution method in presence of 50 mg/L calcium; type: functional
Summary of the method: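 Daptomycin MIC by CLSI broth microdilution in cation-adjusted Mueller-Hinton broth supplemented with calcium to a final 50 mg/liter. The endpoint is the lowest concentration with no visible growth, read visually. S. aureus ATCC 29213 and E. faecalis ATCC 29212 were used as control strains.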

Staphylococcus aureus [18] = assay: Antimicrobial activity against vancomycin resistant Staphylococcus aureus VRS-5 expressing SCCmec type 2 element by microdilution method in presence of 50 mg/L calcium
Staphylococcus aureus [19] = assay: Antimicrobial activity against vancomycin intermediate Staphylococcus aureus NRS-402 expressing SCCmec type 2 element by microdilution method in presence of 50 mg/L calcium; type: functional; summary of the method: as §1
Staphylococcus aureus [20] = assay: Antimicrobial activity against vancomycin intermediate Staphylococcus aureus NRS-24 expressing SCCmec type 2 element by microdilution method in presence of 50 mg/L calcium; type: functional; summary of the method: as §1
Staphylococcus aureus [21] = assay: Bactericidal activity against vancomycin-resistant Staphylococcus aureus assessed as antibiotic concentration that reduced the number of viable cells by =>99.9% by colony count method in presence of 50 mg/L calcium; type: functional; summary of the method: as §2
Staphylococcus aureus [22] = assay: Antimicrobial activity against vancomycin intermediate Staphylococcus aureus NRS-17 expressing SCCmec type 2 element by microdilution method in presence of 50 mg/L calcium; type: functional; summary of the method: as §1
Staphylococcus aureus [23] = assay: Antimicrobial activity against vancomycin resistant Staphylococcus aureus VRS-9 expressing SCCmec type 2 element by microdilution method in presence of 50 mg/L calcium
Staphylococcus aureus [24] = assay: Antimicrobial activity against daptomycin-nonsusceptible Staphylococcus aureus assessed as susceptible isolates by microdilution method in presence of 50 mg/L calcium; type: functional
Summary of the method: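 Broth microdilution MIC per CLSI in cation-adjusted Mueller-Hinton broth, with calcium added to a final 50 mg/liter for daptomycin testing. MIC is the lowest drug concentration with no visible growth, read by eye. Percent susceptible was assigned from CLSI breakpoints. S. aureus ATCC 29213 and E. faecalis ATCC 29212 served as control strains.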

Staphylococcus aureus [25] = assay: Antimicrobial activity against vancomycin resistant Staphylococcus aureus VRS-2 expressing SCCmec type 2 element by microdilution method in presence of 50 mg/L calcium
Staphylococcus aureus [26] = assay: Antimicrobial activity against vancomycin intermediate Staphylococcus aureus NRS-73 expressing SCCmec type 4d element by microdilution method in presence of 50 mg/L calcium; type: functional; summary of the method: as §1
Staphylococcus aureus [27] = assay: Antimicrobial activity against vancomycin-resistant Staphylococcus aureus by microdilution method in presence of 50 mg/L calcium; type: functional; summary of the method: as §3
Staphylococcus aureus [28] = assay: Antimicrobial activity against vancomycin intermediate Staphylococcus aureus NRS-403 expressing SCCmec type 2 element by microdilution method in presence of 50 mg/L calcium; type: functional; summary of the method: as §1
Staphylococcus aureus [29] = assay: Antimicrobial activity against daptomycin-nonsusceptible Staphylococcus aureus by microdilution method in presence of 50 mg/L calcium; type: functional; summary of the method: as §1

Q: With `CCCCCCCCCC(=O)N[C@@H](Cc1c[nH]c2ccccc12)C(=O)N[C@H](CC(N)=O)C(=O)N[C@@H](CC(=O)O)C(=O)N[C@@H]1C(=O)NCC(=O)N[C@@H](CCCN)C(=O)N[C@@H](CC(=O)O)C(=O)N[C@H](C)C(=O)N[C@@H](CC(=O)O)C(=O)NCC(=O)N[C@H](CO)C(=O)N[C@@H]([C@H](C)CC(=O)O)C(=O)N[C@@H](CC(=O)c2ccccc2N)C(=O)O[C@@H]1C` as the compound, how does the MIC (Staphylococcus aureus [1]) read?
A: The MIC was 1 µg/mL.

Q: What about the MIC (Staphylococcus aureus [2]) of the same compound?
A: Its MIC is 0.5 µg/mL.

Q: And the MBC (Staphylococcus aureus [3])?
A: The MBC was 4 µg/mL.

Q: And the MBC50 (Staphylococcus aureus [3])?
A: The MBC50 was 8 µg/mL.

Q: What about the MBC (Staphylococcus aureus [3]; Staphylococcus aureus, read-out: MBC) of the same compound?
A: The MBC was 5.94 µg/mL.

Q: What about the MIC (Staphylococcus aureus [4]) of the same compound?
A: The MIC was 2 µg/mL.

Q: And the MIC (Staphylococcus aureus [5])?
A: Its MIC is 0.5 µg/mL.

Q: What about the MIC (Staphylococcus aureus [6]) of the same compound?
A: The MIC was 2 µg/mL.

Q: And the MIC (Staphylococcus aureus [7])?
A: The MIC was 2 µg/mL.

Q: And the MBC50 (Staphylococcus aureus [8])?
A: Its MBC50 is 2 µg/mL.

Q: And the MBC90 (Staphylococcus aureus [8])?
A: The MBC90 was 4 µg/mL.

Q: And the MBC (Staphylococcus aureus [8]; Staphylococcus aureus)?
A: Its MBC is 0.5 µg/mL.

Q: And the Activity (Staphylococcus aureus [9])?
A: The Activity was 100%.

Q: What about the MIC (Staphylococcus aureus [10]) of the same compound?
A: Its MIC is 0.5 µg/mL.

Q: What about the MIC (Staphylococcus aureus [11]) of the same compound?
A: The MIC was 4 µg/mL.

Q: What about the MIC (Staphylococcus aureus [12]) of the same compound?
A: The MIC was 1 µg/mL.

Q: And the MIC (Staphylococcus aureus [13])?
A: The MIC was 4 µg/mL.

Q: And the MBC50 (Staphylococcus aureus [14])?
A: Its MBC50 is 0.5 µg/mL.

Q: What about the MBC90 (Staphylococcus aureus [14]) of the same compound?
A: Its MBC90 is 1 µg/mL.

Q: What about the MBC (Staphylococcus aureus [14]; Staphylococcus aureus) of the same compound?
A: Its MBC is 0.25 µg/mL.

Q: What about the MIC (Staphylococcus aureus [15]) of the same compound?
A: The MIC was 2 µg/mL.

Q: What about the MIC (Staphylococcus aureus [16]) of the same compound?
A: The MIC was 1 µg/mL.

Q: What about the MIC50 (Staphylococcus aureus [17]) of the same compound?
A: Its MIC50 is 2 µg/mL.

Q: What about the MIC90 (Staphylococcus aureus [17]) of the same compound?
A: Its MIC90 is 4 µg/mL.

Q: What about the MIC (Staphylococcus aureus [18]) of the same compound?
A: The MIC was 0.5 µg/mL.

Q: And the MIC (Staphylococcus aureus [19])?
A: The MIC was 8 µg/mL.

Q: What about the MIC (Staphylococcus aureus [20]) of the same compound?
A: The MIC was 2 µg/mL.

Q: And the MBC50 (Staphylococcus aureus [21])?
A: Its MBC50 is 1 µg/mL.

Q: What about the MBC90 (Staphylococcus aureus [21]) of the same compound?
A: The MBC90 was 1 µg/mL.

Q: What about the MBC (Staphylococcus aureus [21]; Staphylococcus aureus) of the same compound?
A: The MBC was 0.5 µg/mL.

Q: And the MIC (Staphylococcus aureus [22])?
A: Its MIC is 4 µg/mL.

Q: What about the MIC (Staphylococcus aureus [23]) of the same compound?
A: Its MIC is 0.5 µg/mL.

Q: What about the Activity (Staphylococcus aureus [24]) of the same compound?
A: Its Activity is 0%.

Q: And the MIC (Staphylococcus aureus [25])?
A: The MIC was 0.5 µg/mL.

Q: And the MIC (Staphylococcus aureus [26])?
A: The MIC was 2 µg/mL.

Q: What about the MIC (Staphylococcus aureus [27]) of the same compound?
A: The MIC was 0.5 µg/mL.

Q: What about the MIC50 (Staphylococcus aureus [27]) of the same compound?
A: The MIC50 was 0.5 µg/mL.

Q: What about the MIC90 (Staphylococcus aureus [27]) of the same compound?
A: Its MIC90 is 1 µg/mL.

Q: What about the MIC (Staphylococcus aureus [28]) of the same compound?
A: Its MIC is 2 µg/mL.

Q: And the MIC (Staphylococcus aureus [29])?
A: Its MIC is 4 µg/mL.

Q: And the MIC50 (Staphylococcus aureus [29])?
A: The MIC50 was 4 µg/mL.
